From ChEMBL document CHEMBL1128595, “Synthesis and biological activity of 7-alkylidenecephems” (J Med Chem, 1995)

Columns and labels:
[1] = molecular target: T1, Beta-lactamase (Enterobacter cloacae, UniProt P05364); assay: The concentration of compound to inhibit beta-lactamase was measured on Enterobacter cloacae P99; type: functional
[2] = molecular target: T1, Beta-lactamase; assay: The concentration of compound to inhibit beta-lactamase was measured on Enterobacter cloacae SC 12368; type: functional
[3] = molecular target: T2, Beta-lactamase TEM (Escherichia coli, UniProt P62593); assay: (§1) The concentration of compound to inhibit beta-lactamase was measured on Escherichia coli WC3310; type: functional
T2 sequence (P62593 whole entry): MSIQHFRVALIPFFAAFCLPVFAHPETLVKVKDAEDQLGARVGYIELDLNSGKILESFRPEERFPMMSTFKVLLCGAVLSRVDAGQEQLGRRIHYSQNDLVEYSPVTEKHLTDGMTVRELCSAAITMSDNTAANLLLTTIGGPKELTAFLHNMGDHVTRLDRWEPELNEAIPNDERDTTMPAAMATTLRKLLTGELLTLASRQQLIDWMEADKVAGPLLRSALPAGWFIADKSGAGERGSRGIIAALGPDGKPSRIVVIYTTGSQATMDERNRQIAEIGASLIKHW
Outline: (§2)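 TEM-2 β-lactamase partially purified from E. coli W3310 (freeze-thaw lysis, DNase, Sephadex G-75 gel filtration). Enzyme preincubated with varied inhibitor in 50 mM phosphate buffer pH 7.2 at 25 °C for 10 min.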

[4] = molecular target: T1, Beta-lactamase; assay: The concentration of compound to inhibit Beta-lactamase was measured on Enterobacter cloacae P99; type: functional
[5] = molecular target: T2, Beta-lactamase TEM; assay: (§3) The concentration of compound to inhibit Beta-lactamase was measured on Escherichia coli WC3310; type: functional
Outline: as §2, with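 “min. Aliquot then diluted into nitrocefin (the more concentrated standard solution), and hydrolysis rate read at 482 nm.” for “min.”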

[6] = molecular target: T1, Beta-lactamase; assay: The concentration of compound to inhibit Beta-lactamase was measured on Enterobacter cloacae SC 12368; type: functional
[7] = molecular target: T2, Beta-lactamase TEM; assay: as §3; type: functional; outline: as §2; remark: listed apart in the source
[8] = The pseudo second order rate constant of inhibition (k3'') was measured by using Kitz and Wilson method; type: ADME
Outline: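 Kitz–Wilson analysis with E. cloacae P99 β-lactamase in 50 mM phosphate pH 7.2 at 25 °C. Enzyme incubated with five inhibitor concentrations (assay 2.8 × 10⁻⁸ to 1.4 × 10⁻⁷ M; enzyme 2.56 nM final). Aliquots taken at 30 s intervals over 5 min, diluted into nitrocefin (0.19 mM), absorbance at 482 nm read for 10 s. Reciprocal rate constants plotted against reciprocal inhibitor concentration.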

[9] = molecular target: T2, Beta-lactamase TEM; assay: as §1; type: functional; remark: listed apart in the source
Outline: as §2, with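 “min. Aliquot then diluted into nitrocefin (the more concentrated standard solution), and hydrolysis rate read at 482 nm.” for “min.”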

T1 sequence (P05364 whole entry): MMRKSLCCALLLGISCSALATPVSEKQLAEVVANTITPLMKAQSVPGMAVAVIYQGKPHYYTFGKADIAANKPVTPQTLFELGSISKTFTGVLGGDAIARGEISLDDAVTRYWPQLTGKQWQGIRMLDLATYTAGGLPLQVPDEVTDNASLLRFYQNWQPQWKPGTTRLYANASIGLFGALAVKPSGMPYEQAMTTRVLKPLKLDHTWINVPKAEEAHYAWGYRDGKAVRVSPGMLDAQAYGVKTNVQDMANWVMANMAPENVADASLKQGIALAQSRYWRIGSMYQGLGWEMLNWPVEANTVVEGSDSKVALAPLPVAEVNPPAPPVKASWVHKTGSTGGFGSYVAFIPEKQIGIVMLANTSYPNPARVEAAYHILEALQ

SMILES	IC50 [1] [µM]	IC50 [2] [µM]	IC50 [3] [µM]	IC50 [4] [µM]	IC50 [5] [µM]	IC50 [6] [µM]	other results
CC(=O)OCC1=C(C(=O)O)N2C(=O)/C(=C\c3ccccc3)[C@H]2S(=O)(=O)C1	> 20	> 20	> 20				
CON(C)C(=O)/C=C1/C(=O)N2C(C(=O)O)=C(COC(C)=O)CS[C@H]12	> 20	> 20	> 20				
CC(=O)OCC1=C(C(=O)O)N2C(=O)C(=C(Br)Br)[C@H]2SC1				> 20	> 20	> 20	
CC(=O)OCC1=C(C(=O)O)N2C(=O)/C(=C\Br)[C@H]2SC1				> 20		> 20	IC50 [7]: > 20 µM
CC(=O)OCC1=C(C(=O)O)N2C(=O)C(=C(Cl)Cl)[C@H]2S(=O)(=O)C1	> 20	> 20	8.3				
CC(=O)OCC1=C(C(=O)[O-])N2C(=O)C(=C=CC(C)(C)C)[C@H]2S(=O)(=O)C1.[Na+]				0.13	> 20	0.26	k3' [8]: 1.7e+06 L (M min)-1
CC(=O)OCC1=C(C(=O)O)N2C(=O)/C(=C/C(=O)OC(C)(C)C)[C@H]2SC1				2.5	> 20	> 20	
CC(=O)OCC1=C(C(=O)O)N2C(=O)/C(=C/C(C)(C)C)[C@H]2SC1	> 20	> 20					IC50 [9]: > 20 µM
C[C@]1(Cn2ccnn2)[C@H](C(=O)[O-])N2C(=O)C[C@H]2S1(=O)=O.[Na+] [TAZOBACTAM SODIUM]							k3' [8]: 74000 L (M min)-1
CC(=O)OCC1=C(C(=O)O)N2C(=O)/C(=C\Br)[C@H]2S(=O)(=O)C1	> 20	> 20					IC50 [9]: > 20 µM
CC(=O)OCC1=C(C(=O)O)N2C(=O)/C(=C/CO)[C@H]2S(=O)(=O)C1	> 20	> 20					IC50 [9]: > 20 µM
CC(=O)OCC1=C(C(=O)O)N2C(=O)/C(=C/C(=O)OC(C)(C)C)[C@H]2S(=O)(=O)C1	7.8	5.9	0.005				
CC(=O)OCC1=C(C(=O)[O-])N2C(=O)/C(=C/c3ccccn3)[C@H]2S(=O)(=O)C1.[Na+]	0.025	0.025	0.8				k3' [8]: 5.3e+06 L (M min)-1
CC(=O)OCC1=C(C(=O)O)N2C(=O)/C(=C/C(C)(C)C)[C@H]2S(=O)(=O)C1	> 20	> 20					IC50 [9]: > 20 µM
CC(=O)OCC1=C(C(=O)O)N2C(=O)/C(=C/c3ccccc3)[C@H]2SC1				> 20	> 20	> 20	
CC(=O)OCC1=C(C(=O)O)N2C(=O)C(=C(Br)Br)[C@H]2S(=O)(=O)C1	> 20	> 20	> 20				
CC(=O)OCC1=C(C(=O)O)N2C(=O)/C(=C/C=O)[C@H]2SC1				8.2	> 20	16.5	
CC(=O)OCC1=C(C(=O)O)N2C(=O)/C(=C/c3ccccn3)[C@H]2SC1				> 20	> 2	> 20	
O=C([O-])[C@H]1/C(=C/CO)O[C@@H]2CC(=O)N21.[Na+] [CLAVULANIC ACID (SODIUM)]							k3' [8]: 799 L (M min)-1
CC(=O)OCC1=C(C(=O)O)N2C(=O)C(=C(Cl)Cl)[C@H]2SC1				> 20	> 20	> 20	
CC(=O)OCC1=C(C(=O)O)N2C(=O)/C(=C/c3ccccc3)[C@H]2S(=O)(=O)C1	6.25	6.8	> 20				
CC(=O)/C=C1/C(=O)N2C(C(=O)O)=C(COC(C)=O)CS[C@H]12				> 20	> 20	> 20	
